According to ChEMBL document CHEMBL1649124, “Genetic variability among ampC genes from acinetobacter genomic species 3” (Antimicrob Agents Chemother, 2009):

Tests used:
Type in all cases: functional
Escherichia coli [1] = experiment: Antibacterial activity against Escherichia coli DH5alpha carrying ampC gene of Acinetobacter genomosp. 3 isolate 109 by Etest method
How it was run: (§1)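 E. coli DH5α expressing the AG3 isolate ampC gene, PCR-amplified (high-fidelity system, 28 cycles) and cloned into BamHI/HindIII sites of pBGS18 (kanamycin marker) under the CTX-M-14 β-lactamase promoter. Grown at 37°C in LB, with kanamycin 50 µg/ml when needed. β-Lactam MICs determined by Etest per the manufacturer's instructions.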

Acinetobacter pittii [2] = experiment: Antibacterial activity against Acinetobacter genomosp. 3 isolate 20 by Etest method in presence of cloxacillin and efflux pump inhibitor PAN
Acinetobacter pittii [3] = experiment: Antibacterial activity against Acinetobacter genomosp. 3 isolate 20 by Etest method in efflux pump inhibitor CCCP
Acinetobacter pittii [4] = experiment: Antibacterial activity against Acinetobacter genomosp. 3 isolate 52 by Etest method in presence of cloxacillin and efflux pump inhibitor PAN
Acinetobacter pittii [5] = experiment: Antibacterial activity against Acinetobacter genomosp. 3 isolate 69 by Etest method in presence of cloxacillin and efflux pump inhibitor CCCP
Acinetobacter pittii [6] = experiment: Antibacterial activity against Acinetobacter genomosp. 3 isolate 56 by Etest method in presence of cloxacillin
How it was run: (§2)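 MICs for AG3 clinical isolates were read by Etest following the manufacturer's instructions. Isolates were stored at –80°C in 10% Brucella glycerol broth before testing.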

Acinetobacter pittii [7] = experiment: Antibacterial activity against Acinetobacter genomosp. 3 isolate 195 by Etest method in presence of cloxacillin; how it was run: as §2
Acinetobacter pittii [8] = experiment: Antibacterial activity against Acinetobacter genomosp. 3 isolate 109 by Etest method in presence of cloxacillin and efflux pump inhibitor PAN
Acinetobacter pittii [9] = experiment: Antibacterial activity against Acinetobacter genomosp. 3 isolate 103 by Etest method; how it was run: as §2
Escherichia coli [10] = experiment: Antibacterial activity against Escherichia coli DH5alpha carrying ampC gene of Acinetobacter genomosp. 3 isolate 195 by Etest method; how it was run: as §1
Acinetobacter pittii [11] = experiment: Antibacterial activity against Acinetobacter genomosp. 3 isolate 195 by Etest method; how it was run: as §2
Acinetobacter pittii [12] = experiment: Antibacterial activity against Acinetobacter genomosp. 3 isolate 52 by Etest method; how it was run: as §2
Acinetobacter pittii [13] = experiment: Antibacterial activity against Acinetobacter genomosp. 3 isolate 69 by Etest method in presence of efflux pump inhibitor PAN
Acinetobacter pittii [14] = experiment: Antibacterial activity against Acinetobacter genomosp. 3 isolate 65 by Etest method; how it was run: as §2
Acinetobacter pittii [15] = experiment: Antibacterial activity against Acinetobacter genomosp. 3 isolate 109 by Etest method; how it was run: as §2
Escherichia coli [16] = experiment: Antibacterial activity against Escherichia coli DH5alpha carrying ampC gene of Acinetobacter genomosp. 3 isolate 65 by Etest method; how it was run: as §1
Acinetobacter pittii [17] = experiment: Antibacterial activity against Acinetobacter genomosp. 3 isolate 67 by Etest method in presence of efflux pump inhibitor PAN
Acinetobacter pittii [18] = experiment: Antibacterial activity against Acinetobacter genomosp. 3 isolate 90 by Etest method in presence of efflux pump inhibitor CCCP
Acinetobacter pittii [19] = experiment: Antibacterial activity against Acinetobacter genomosp. 3 isolate 65 by Etest method in presence of cloxacillin and efflux pump inhibitor CCCP
Acinetobacter pittii [20] = experiment: Antibacterial activity against Acinetobacter genomosp. 3 isolate 243 by Etest method; how it was run: as §2
Acinetobacter pittii [21] = experiment: Antibacterial activity against Acinetobacter genomosp. 3 isolate 195 by Etest method in presence of cloxacillin and efflux pump inhibitor CCCP
Acinetobacter pittii [22] = experiment: Antibacterial activity against Acinetobacter genomosp. 3 isolate 103 by Etest method in presence of efflux pump inhibitor CCCP
Acinetobacter pittii [23] = experiment: Antibacterial activity against Acinetobacter genomosp. 3 isolate 67 by Etest method in presence of cloxacillin and efflux pump inhibitor CCCP
Acinetobacter pittii [24] = experiment: Antibacterial activity against Acinetobacter genomosp. 3 isolate 195 by Etest method in presence of efflux pump inhibitor PAN
Acinetobacter pittii [25] = experiment: Antibacterial activity against Acinetobacter genomosp. 3 isolate 69 by Etest method in presence of efflux pump inhibitor CCCP
Acinetobacter pittii [26] = experiment: Antibacterial activity against Acinetobacter genomosp. 3 isolate 69 by Etest method; how it was run: as §2
Acinetobacter pittii [27] = experiment: Antibacterial activity against Acinetobacter genomosp. 3 isolate 195 by Etest method in presence of efflux pump inhibitor CCCP
Acinetobacter pittii [28] = experiment: Antibacterial activity against Acinetobacter genomosp. 3 isolate 103 by Etest method in presence of cloxacillin and efflux pump inhibitor PAN
Acinetobacter pittii [29] = experiment: Antibacterial activity against Acinetobacter genomosp. 3 isolate 14 by Etest method in presence of cloxacillin and efflux pump inhibitor […]
Acinetobacter pittii [30] = experiment: Antibacterial activity against Acinetobacter genomosp. 3 isolate 56 by Etest method in presence of efflux pump inhibitor PAN
Acinetobacter pittii [31] = experiment: Antibacterial activity against Acinetobacter genomosp. 3 isolate 21 by Etest method in presence of efflux pump inhibitor CCCP
Acinetobacter pittii [32] = experiment: Antibacterial activity against Acinetobacter genomosp. 3 isolate 128 by Etest method in presence of efflux pump inhibitor PAN
Acinetobacter pittii [33] = experiment: Antibacterial activity against Acinetobacter genomosp. 3 isolate 128 by Etest method in presence of cloxacillin and efflux pump inhibitor CCCP
Acinetobacter pittii [34] = experiment: Antibacterial activity against Acinetobacter genomosp. 3 isolate 52 by Etest method in presence of efflux pump inhibitor PAN
Acinetobacter pittii [35] = experiment: Antibacterial activity against Acinetobacter genomosp. 3 isolate 67 by Etest method in presence of cloxacillin and efflux pump inhibitor PAN
Acinetobacter pittii [36] = experiment: Antibacterial activity against Acinetobacter genomosp. 3 isolate 14 by Etest method in presence of efflux pump inhibitor PAN
Acinetobacter pittii [37] = experiment: Antibacterial activity against Acinetobacter genomosp. 3 isolate 65 by Etest method in presence of cloxacillin; how it was run: as §2
Acinetobacter pittii [38] = experiment: Antibacterial activity against Acinetobacter genomosp. 3 isolate 67 by Etest method in presence of cloxacillin; how it was run: as §2
Acinetobacter pittii [39] = experiment: Antibacterial activity against Acinetobacter genomosp. 3 isolate 69 by Etest method in presence of cloxacillin and efflux pump inhibitor PAN
Acinetobacter pittii [40] = experiment: Antibacterial activity against Acinetobacter genomosp. 3 isolate 52 by Etest method in presence of cloxacillin and efflux pump inhibitor CCCP
Acinetobacter pittii [41] = experiment: Antibacterial activity against Acinetobacter genomosp. 3 isolate 14 by Etest method in presence of cloxacillin and efflux pump inhibitor PAN
Acinetobacter pittii [42] = experiment: Antibacterial activity against Acinetobacter genomosp. 3 isolate 243 by Etest method in presence of efflux pump inhibitor PAN
Acinetobacter pittii [43] = experiment: Antibacterial activity against Acinetobacter genomosp. 3 isolate 21 by Etest method in presence of cloxacillin and efflux pump inhibitor PAN
Acinetobacter pittii [44] = experiment: Antibacterial activity against Acinetobacter genomosp. 3 isolate 69 by Etest method in presence of cloxacillin; how it was run: as §2
Acinetobacter pittii [45] = experiment: Antibacterial activity against Acinetobacter genomosp. 3 isolate 60 by Etest method in presence of efflux pump inhibitor PAN
Acinetobacter pittii [46] = experiment: Antibacterial activity against Acinetobacter genomosp. 3 isolate 67 by Etest method; how it was run: as §2
Acinetobacter pittii [47] = experiment: Antibacterial activity against Acinetobacter genomosp. 3 isolate 14 by Etest method in presence of efflux pump inhibitor CCCP
Acinetobacter pittii [48] = experiment: Antibacterial activity against Acinetobacter genomosp. 3 isolate 103 by Etest method in presence of efflux pump inhibitor PAN
Acinetobacter pittii [49] = experiment: Antibacterial activity against Acinetobacter genomosp. 3 isolate 60 by Etest method; how it was run: as §2
Acinetobacter pittii [50] = experiment: Antibacterial activity against Acinetobacter genomosp. 3 isolate 21 by Etest method in presence of efflux pump inhibitor PAN

Measured: MIC

CC(=O)OCC1=C(C(=O)O)N2C(=O)[C@@H](NC(=O)Cc3cccs3)[C@H]2SC1 [CEPHALOTHIN]
128 µg/mL: Acinetobacter pittii [8] | Acinetobacter pittii [35] | Acinetobacter pittii [37] | Acinetobacter pittii [38] | Acinetobacter pittii [41]
24 µg/mL: Acinetobacter pittii [5] | Acinetobacter pittii [19] | Acinetobacter pittii [23] | Acinetobacter pittii [29]
192 µg/mL: Escherichia coli [16] | Acinetobacter pittii [28] | Acinetobacter pittii [43]
32 µg/mL: Acinetobacter pittii [33]
96 µg/mL: Acinetobacter pittii [21]
12 µg/mL: Acinetobacter pittii [40]
> 256 µg/mL: all other assays above

C[C@@H](O)[C@H]1C(=O)N2C(C(=O)O)=C(S[C@@H]3CN[C@H](C(=O)N(C)C)C3)[C@H](C)[C@H]12 [MEROPENEM]
0.032 µg/mL: Escherichia coli [1] | Escherichia coli [10]
0.75 µg/mL: Acinetobacter pittii [28] | Acinetobacter pittii [48] | Acinetobacter pittii [49]
0.38 µg/mL: Acinetobacter pittii [6] | Acinetobacter pittii [8] | Acinetobacter pittii [15] | Acinetobacter pittii [21] | Acinetobacter pittii [34] | Acinetobacter pittii [39] | Acinetobacter pittii [41]
0.64 µg/mL: Acinetobacter pittii [43]
0.023 µg/mL: Escherichia coli [16]
0.5 µg/mL: Acinetobacter pittii [4] | Acinetobacter pittii [12] | Acinetobacter pittii [14] | Acinetobacter pittii [27] | Acinetobacter pittii [31] | Acinetobacter pittii [46]
4 µg/mL: Acinetobacter pittii [3]
0.47 µg/mL: Acinetobacter pittii [50]
1.5 µg/mL: Acinetobacter pittii [18]
1 µg/mL: Acinetobacter pittii [7] | Acinetobacter pittii [11] | Acinetobacter pittii [22] | Acinetobacter pittii [24]
0.19 µg/mL: Acinetobacter pittii [5] | Acinetobacter pittii [19] | Acinetobacter pittii [23] | Acinetobacter pittii [37] | Acinetobacter pittii [42] | Acinetobacter pittii [44] | Acinetobacter pittii [45]
0.125 µg/mL: Acinetobacter pittii [32]
0.094 µg/mL: Acinetobacter pittii [30] | Acinetobacter pittii [33] | Acinetobacter pittii [40]
3 µg/mL: Acinetobacter pittii [2] | Acinetobacter pittii [9]
0.25 µg/mL: all other assays above
